Measured values from article PMC10424182 (Journal of Medicinal Chemistry, 2023).
Where two headings read alike, the source gives them in different places.

Key:
Format in all cases: binding
[1] = molecular target: T1, AD brain homogenates (mixed 3R/4R-tau) (Homo sapiens, UniProt P10636); experiment: Competition
[2] = molecular target: T2, PSP brain homogenates (4R-tau aggregates) (Homo sapiens, UniProt P10636); experiment: Competition
How it was run: (§1)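 Post-mortem human brain homogenate in PBS pH 7.0, 100 μg tissue/mL final, with ~1 nM tritiated radioligand and unlabelled test compound at 0.1–1000 nM (0.25% DMSO final for non-Enamine compounds). Incubated 60 min at room temperature, then GF/B filtration, four PBS washes and scintillation counting. Full inhibition was taken as counts displaced by 1 μM unlabelled radioligand. Triplicates at each concentration.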

[3] = molecular target: T1, AD brain homogenates (mixed 3R/4R-tau); experiment: Single concentration; conditions: 300 nM unlabeled compound
[4] = molecular target: T2, PSP brain homogenates (4R-tau aggregates); experiment: Single concentration; conditions: 300 nM unlabeled compound
How it was run: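 A PSP homogenate (100 μg tissue/mL) was run with ~1 nM [3H]-ligand as in the Ki assay, with a single 300 nM test compound, 60 min at room temperature, then filtered and counted. 0% was specific binding with no competitor; 100% was nonspecific binding at 1 μM unlabelled radioligand. The % value is […] divided by the 0%−100% count difference, ×100. Run in triplicate.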

[5] = molecular target: aggregated amyloid-beta (Aβ) in AD tissue (Homo sapiens, UniProt P05067); experiment: Competition
How it was run: as §1

[6] = molecular target: T3, CBD brain homogenates (4R-tau aggregates) (Homo sapiens, UniProt P10636); experiment: Competition
How it was run: as §1

[7] = molecular target: T2, PSP brain homogenates (4R-tau aggregates); experiment: Competition; remark: listed apart in the source
How it was run: as §1

[8] = molecular target: T1, AD brain homogenates (mixed 3R/4R-tau); experiment: Competition; remark: listed apart in the source
[9] = molecular target: T2, PSP brain homogenates (4R-tau aggregates); experiment: Competition; remark: listed apart in the source
How it was run: as §1

[10] = molecular target: T1, AD brain homogenates (mixed 3R/4R-tau); experiment: Competition; remark: listed apart in the source
[11] = molecular target: T3, CBD brain homogenates (4R-tau aggregates); experiment: Competition; remark: listed apart in the source
How it was run: as §1

[12] = molecular target: T3, CBD brain homogenates (4R-tau aggregates); experiment: Competition; remark: listed apart in the source
How it was run: as §1

[13] = molecular target: T2, PSP brain homogenates (4R-tau aggregates); experiment: Competition; remark: listed apart in the source
How it was run: as §1

[14] = molecular target: T1, AD brain homogenates (mixed 3R/4R-tau); experiment: Competition; remark: listed apart in the source

T1 sequence (P10636 623-758 limits assumed): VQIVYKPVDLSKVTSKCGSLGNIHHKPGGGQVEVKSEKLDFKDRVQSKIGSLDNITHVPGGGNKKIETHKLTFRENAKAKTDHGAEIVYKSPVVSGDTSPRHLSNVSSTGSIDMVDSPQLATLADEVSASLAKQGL
T3 sequence (P10636 1-441 isoform P10636-8): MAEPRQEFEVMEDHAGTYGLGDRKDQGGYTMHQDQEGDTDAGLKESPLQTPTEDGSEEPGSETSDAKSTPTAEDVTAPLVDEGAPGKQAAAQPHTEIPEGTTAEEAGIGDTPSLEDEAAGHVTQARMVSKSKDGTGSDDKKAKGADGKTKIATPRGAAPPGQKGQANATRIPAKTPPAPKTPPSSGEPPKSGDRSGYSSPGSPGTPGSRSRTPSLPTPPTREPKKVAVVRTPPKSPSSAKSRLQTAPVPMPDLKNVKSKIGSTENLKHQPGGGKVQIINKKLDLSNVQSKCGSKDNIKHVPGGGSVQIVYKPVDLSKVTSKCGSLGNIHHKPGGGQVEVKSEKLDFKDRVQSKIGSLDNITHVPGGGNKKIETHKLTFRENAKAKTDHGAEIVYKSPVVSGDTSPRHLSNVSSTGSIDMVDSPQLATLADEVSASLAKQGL
T2 sequence (P10636 1-441 isoform P10636-8): as above
Sequence of aggregated amyloid-beta (Aβ) in AD tissue (P05067 672-713): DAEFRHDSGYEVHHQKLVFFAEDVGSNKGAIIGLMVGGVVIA

Row | Ki [1] [nM] | Ki [2] [nM] | Ki [7] [nM] | Ki [10] [nM] | Ki [11] [nM] | further results | Structure (SMILES)
1 | 21 | 22 |  |  |  |  | O=C1CCN(c2ncc(-c3cc4ccccc4[nH]3)cn2)CCN1 [Compound 19]
2 | 12 | 22 |  |  |  | inhibition of [^3H]1, AD tissue [3]: > 65%; inhibition of [^3H]1, PSP tissue [4]: > 65% | Oc1cccc2sc(-c3cnc(N4CCC(O)CC4)nc3)cc12 [Compound 6]
3 |  |  | 270 | 270 | 230 | Ki [5]: 62 ± 3 nM; Ki [6]: 110 nM; Ki [8]: 100 nM; Ki [9]: 93 nM | Fc1ccc2cc(-c3cnc(N4CCOCC4)nc3)[nH]c2c1 [Compound 21, 4-(5-(6-fluoro-1H-indol-2-yl)pyrimidin-2-yl)morpholine]
4 | 745 | 520 |  |  |  | Ki [12]: 2930 nM; Ki [13]: > 10 µM; Ki [14]: 7.14 µM | OCC1CCN(c2ccc(-c3cc4cc(O)ccc4[nH]3)c(F)n2)CC1 [CBD-2115, 2-(2-fluoro-6-(4-(hydroxymethyl)piperidin-1-yl)pyridin-3-yl)-1H-indol-5-ol]
5 | 18 | 18 |  |  |  |  | O[C@@H]1CCN(c2ccc(-c3cc4ccc(F)cc4[nH]3)cn2)C1 [Compound 20]
6 |  |  | 250 | 270 | 210 | Ki [5]: 142 ± 5 nM; Ki [6]: 71 nM; Ki [8]: 80 nM; Ki [9]: 95 nM | OC1CCN(c2ncc(-c3cc4ccc(F)cc4[nH]3)cn2)CC1 [Compound 1, 1-(5-(6-fluoro-1H-indol-2-yl)pyrimidin-2-yl)piperidin-4-ol]
7 | 15 | 18 | > 10000 | 7930 | 1540 |  | CNc1ccc(/C=C/C=C/c2nc3ccc(OCC(O)CF)cc3s2)cn1 (centres unmarked) [PM-PBB3, reference compound]
8 | 96 | 315 |  |  |  |  | Nc1c(F)ccc2cnc(-n3ccc4ccncc43)cc12 [MK-6240]
9 | 58 | 89 |  |  |  |  | Fc1cc(-c2ccc3c(n2)[nH]c2ccncc23)ccn1 [PI-2620]
10 | > 1000 | > 1000 |  |  |  |  | Fc1ccc(-c2ccc3c(c2)[nH]c2ccncc23)cn1 [Tauvid]
